The source made the active and inactive calls. No cut-off for these calls is given here.
Key:
[1] = biological target: CDK9/cyclin T1 (Homo sapiens) (UniProt O60563+P50750); experiment: Inhibition of recombinant CDK9/cyclin T1 (unknown origin) at 5 uM after 1 hr by FRET-based adapta assay; format: protein-complex assay
In short: (§1)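 After inhibitor and all reaction components are added, the reaction runs for 1 h. ADP formed by the kinase displaces an antibody-tracer complex, so reduced ADP gives a high TR-FRET signal. Inhibition is calculated against a control.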

[2] = biological target: Ribosomal protein S6 kinase beta-1 (Homo sapiens, UniProt P23443); experiment: Inhibition of recombinant RPS6K1 (unknown origin) by FRET-based Z'-LYTE assay
[3] = biological target: Mitogen-activated protein kinase 8 (Homo sapiens) (UniProt P45983); experiment: Inhibition of recombinant MAPK8 (unknown origin) at 5 uM by FRET-based Z'-LYTE assay
In short: (§2)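 Single-point panel screen at 5 μM in duplicate. ATP is at the apparent Km of each kinase, and the Z'-LYTE FRET peptide substrate is used. Each point has two control wells: a protease control for interference with development and a fluorescence control for interference with the FRET read-out. Values above 100% are treated as maximal inhibition and values below 0% as none.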

[4] = biological target: Aurora kinase A (Homo sapiens) (UniProt O14965); experiment: Inhibition of recombinant AURKA (unknown origin) at 5 uM by FRET-based Z'-LYTE assay; in short: as §2
[5] = biological target: Dual specificity tyrosine-phosphorylation-regulated kinase 3 (Homo sapiens) (UniProt O43781); experiment: Inhibition of recombinant DYRK3 (unknown origin) at 5 uM by FRET-based Z'-LYTE assay; in short: as §2
Sequence of Dual specificity tyrosine-phosphorylation-regulated kinase 3 (Homo sapiens) (O43781 whole entry): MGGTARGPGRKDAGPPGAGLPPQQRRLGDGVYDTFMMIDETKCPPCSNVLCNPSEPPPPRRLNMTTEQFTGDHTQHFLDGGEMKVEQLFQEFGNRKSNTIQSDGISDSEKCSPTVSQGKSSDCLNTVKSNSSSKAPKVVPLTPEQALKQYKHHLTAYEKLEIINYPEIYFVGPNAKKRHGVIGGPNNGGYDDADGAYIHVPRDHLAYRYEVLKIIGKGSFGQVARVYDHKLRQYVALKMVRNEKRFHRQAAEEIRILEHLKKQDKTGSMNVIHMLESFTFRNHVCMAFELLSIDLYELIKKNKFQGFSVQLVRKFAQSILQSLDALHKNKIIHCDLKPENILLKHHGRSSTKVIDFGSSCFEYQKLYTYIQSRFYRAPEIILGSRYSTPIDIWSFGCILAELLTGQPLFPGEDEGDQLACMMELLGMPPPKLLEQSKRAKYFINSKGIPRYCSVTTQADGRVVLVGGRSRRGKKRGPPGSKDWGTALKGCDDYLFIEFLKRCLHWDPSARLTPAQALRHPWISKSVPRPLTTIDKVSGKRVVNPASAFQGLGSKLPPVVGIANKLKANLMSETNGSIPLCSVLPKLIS

[6] = biological target: Protein kinase C beta type (Homo sapiens) (UniProt P05771); experiment: Inhibition of recombinant PRKCB1 (unknown origin) at 5 uM by FRET-based Z'-LYTE assay
In short: (§3)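 Z'-LYTE FRET peptide (coumarin/fluorescein) phosphorylation was followed by protease development. Wells included a protease control for interference with development and a fluorescence control for interference with the FRET read. Values above 100% or below 0% were treated as maximal or no inhibition.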

[7] = biological target: Cyclin-dependent kinase 1/cyclin B1 (Homo sapiens) (UniProt P06493+P14635); experiment: Inhibition of recombinant CDK1/cyclin B (unknown origin) at 5 uM by FRET-based Z'-LYTE assay; format: protein-complex assay; in short: as §2
Sequence of Cyclin-dependent kinase 1/cyclin B1 (Homo sapiens) (P06493 whole entry, looked up, canonical isoform): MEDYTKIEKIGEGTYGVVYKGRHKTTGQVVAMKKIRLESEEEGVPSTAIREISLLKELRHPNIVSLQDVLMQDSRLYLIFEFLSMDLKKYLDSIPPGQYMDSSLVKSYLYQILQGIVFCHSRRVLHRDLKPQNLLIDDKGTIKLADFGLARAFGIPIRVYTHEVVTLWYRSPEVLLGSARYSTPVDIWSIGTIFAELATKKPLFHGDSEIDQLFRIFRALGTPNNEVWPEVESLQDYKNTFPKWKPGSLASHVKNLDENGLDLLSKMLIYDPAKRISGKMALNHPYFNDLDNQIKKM
Sequence of Cyclin-dependent kinase 1/cyclin B1 (Homo sapiens) (P14635 whole entry, looked up, canonical isoform): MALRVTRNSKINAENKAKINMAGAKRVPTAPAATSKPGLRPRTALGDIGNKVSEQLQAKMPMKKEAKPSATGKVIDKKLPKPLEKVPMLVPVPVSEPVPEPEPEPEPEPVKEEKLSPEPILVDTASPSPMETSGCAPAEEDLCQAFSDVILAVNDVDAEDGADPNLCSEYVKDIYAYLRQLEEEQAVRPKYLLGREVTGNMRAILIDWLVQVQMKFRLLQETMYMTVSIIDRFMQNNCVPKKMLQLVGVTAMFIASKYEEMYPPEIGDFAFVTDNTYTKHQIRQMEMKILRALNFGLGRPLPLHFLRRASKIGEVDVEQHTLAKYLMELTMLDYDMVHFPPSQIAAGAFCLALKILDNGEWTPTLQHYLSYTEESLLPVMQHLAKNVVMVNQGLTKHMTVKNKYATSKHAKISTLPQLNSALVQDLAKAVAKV

[8] = biological target: Phosphorylase b kinase gamma catalytic chain, liver/testis isoform (Homo sapiens) (UniProt P15735); experiment: Inhibition of recombinant PHKG2 (unknown origin) at 5 uM by FRET-based Z'-LYTE assay; in short: as §2
[9] = biological target: Casein kinase II subunit alpha (Homo sapiens) (UniProt P68400); experiment: Inhibition of recombinant CSNK2A1 (unknown origin) at 5 uM by FRET-based Z'-LYTE assay; in short: as §2
Sequence of Casein kinase II subunit alpha (Homo sapiens) (P68400 whole entry, looked up): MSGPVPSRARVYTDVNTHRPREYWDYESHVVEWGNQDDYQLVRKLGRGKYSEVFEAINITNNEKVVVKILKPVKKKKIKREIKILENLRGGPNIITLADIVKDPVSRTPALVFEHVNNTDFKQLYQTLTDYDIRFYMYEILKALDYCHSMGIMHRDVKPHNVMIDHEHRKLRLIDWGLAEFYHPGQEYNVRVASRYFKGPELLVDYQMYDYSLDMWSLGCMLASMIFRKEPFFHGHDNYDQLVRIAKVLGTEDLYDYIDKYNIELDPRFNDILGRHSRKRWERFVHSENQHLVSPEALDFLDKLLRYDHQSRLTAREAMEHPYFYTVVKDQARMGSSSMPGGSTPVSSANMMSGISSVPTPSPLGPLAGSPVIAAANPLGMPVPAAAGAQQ

[10] = biological target: AMP-activated protein kinase (AMPK) alpha-1/beta-1/gamma-1 (Homo sapiens, UniProt P54619+Q13131+Q9Y478); experiment: Inhibition of recombinant AMPK A1/B1/G1 (unknown origin) by FRET-based Z'-LYTE assay; format: protein-complex assay
[11] = biological target: Angiopoietin-1 receptor (Homo sapiens) (UniProt Q02763); experiment: Inhibition of recombinant TEK (unknown origin) at 5 uM by FRET-based Z'-LYTE assay; in short: as §3
Sequence of Angiopoietin-1 receptor (Homo sapiens) (Q02763 whole entry): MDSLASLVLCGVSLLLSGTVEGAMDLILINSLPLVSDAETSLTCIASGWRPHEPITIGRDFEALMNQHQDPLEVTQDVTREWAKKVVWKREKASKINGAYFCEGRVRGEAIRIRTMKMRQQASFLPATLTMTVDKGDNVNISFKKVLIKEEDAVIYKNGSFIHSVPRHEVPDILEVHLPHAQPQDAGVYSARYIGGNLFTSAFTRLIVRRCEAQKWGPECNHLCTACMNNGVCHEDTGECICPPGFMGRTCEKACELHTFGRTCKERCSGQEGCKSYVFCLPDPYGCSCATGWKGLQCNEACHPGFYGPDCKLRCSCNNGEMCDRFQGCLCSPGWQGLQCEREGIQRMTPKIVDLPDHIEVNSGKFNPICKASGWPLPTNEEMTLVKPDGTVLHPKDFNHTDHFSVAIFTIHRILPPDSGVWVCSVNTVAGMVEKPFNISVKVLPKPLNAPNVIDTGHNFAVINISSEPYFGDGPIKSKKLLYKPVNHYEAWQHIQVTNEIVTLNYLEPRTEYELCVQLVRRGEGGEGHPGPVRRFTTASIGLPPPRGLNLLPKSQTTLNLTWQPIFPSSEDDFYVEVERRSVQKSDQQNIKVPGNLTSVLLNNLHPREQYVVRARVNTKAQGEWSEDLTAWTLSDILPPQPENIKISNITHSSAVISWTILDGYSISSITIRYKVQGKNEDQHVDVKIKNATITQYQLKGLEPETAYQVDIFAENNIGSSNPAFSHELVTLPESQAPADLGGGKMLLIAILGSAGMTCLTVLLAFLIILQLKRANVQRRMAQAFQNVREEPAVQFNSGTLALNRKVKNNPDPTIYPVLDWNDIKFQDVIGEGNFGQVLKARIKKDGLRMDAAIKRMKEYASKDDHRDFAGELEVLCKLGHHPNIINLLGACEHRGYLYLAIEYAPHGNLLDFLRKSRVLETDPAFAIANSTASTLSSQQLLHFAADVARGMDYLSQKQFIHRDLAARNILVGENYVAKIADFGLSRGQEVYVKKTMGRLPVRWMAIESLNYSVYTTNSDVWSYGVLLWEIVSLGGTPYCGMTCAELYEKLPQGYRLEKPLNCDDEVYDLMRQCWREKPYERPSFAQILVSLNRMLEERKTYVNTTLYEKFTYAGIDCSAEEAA

[12] = biological target: Vascular endothelial growth factor receptor 2 (Homo sapiens, UniProt P35968); experiment: Inhibition of recombinant KDR (unknown origin) by FRET-based Z'-LYTE assay
[13] = biological target: Casein kinase I isoform gamma-2 (Homo sapiens) (UniProt P78368); experiment: Inhibition of recombinant CSNK1G2 (unknown origin) at 5 uM by FRET-based Z'-LYTE assay; in short: as §2
Sequence of Casein kinase I isoform gamma-2 (Homo sapiens) (P78368 whole entry, looked up, canonical isoform): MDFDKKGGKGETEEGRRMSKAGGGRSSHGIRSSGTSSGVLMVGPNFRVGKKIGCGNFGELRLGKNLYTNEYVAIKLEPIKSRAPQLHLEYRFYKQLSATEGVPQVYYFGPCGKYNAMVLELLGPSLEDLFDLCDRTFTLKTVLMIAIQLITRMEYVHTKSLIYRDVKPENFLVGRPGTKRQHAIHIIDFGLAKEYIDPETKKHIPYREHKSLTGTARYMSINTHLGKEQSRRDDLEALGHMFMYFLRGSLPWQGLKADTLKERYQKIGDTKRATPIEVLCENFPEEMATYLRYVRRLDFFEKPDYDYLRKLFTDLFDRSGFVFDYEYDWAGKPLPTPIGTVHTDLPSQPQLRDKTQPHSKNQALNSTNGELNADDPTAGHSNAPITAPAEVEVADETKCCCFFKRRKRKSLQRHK

[14] = biological target: Mitogen-activated protein kinase 14 (Homo sapiens, UniProt Q16539); experiment: Inhibition of recombinant MAPK14 (unknown origin) at 5 uM by cascade reaction assay
Sequence of Mitogen-activated protein kinase 14 (Q16539 whole entry): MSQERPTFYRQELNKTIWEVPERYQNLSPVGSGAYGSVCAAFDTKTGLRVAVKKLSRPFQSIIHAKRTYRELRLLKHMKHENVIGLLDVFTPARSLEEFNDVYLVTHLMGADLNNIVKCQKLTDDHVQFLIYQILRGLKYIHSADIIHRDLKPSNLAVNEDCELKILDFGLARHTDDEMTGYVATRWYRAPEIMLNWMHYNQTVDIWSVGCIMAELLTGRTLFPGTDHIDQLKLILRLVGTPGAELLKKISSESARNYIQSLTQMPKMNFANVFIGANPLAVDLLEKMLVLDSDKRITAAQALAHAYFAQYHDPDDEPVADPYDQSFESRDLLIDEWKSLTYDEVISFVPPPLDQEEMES

[15] = biological target: Serine/threonine-protein kinase Nek1 (Homo sapiens) (UniProt Q96PY6); experiment: Inhibition of recombinant NEK1 (unknown origin) at 5 uM by FRET-based Z'-LYTE assay; in short: as §2
[16] = biological target: High affinity nerve growth factor receptor (Homo sapiens) (UniProt P04629); experiment: Inhibition of recombinant NTRK1 (unknown origin) at 5 uM by FRET-based Z'-LYTE assay; in short: as §2
[17] = biological target: Serine/threonine-protein kinase PLK1 (Homo sapiens) (UniProt P53350); experiment: Inhibition of recombinant PLK1 (unknown origin) at 5 uM by FRET-based Z'-LYTE assay; in short: as §2
[18] = biological target: Tyrosine-protein kinase JAK3 (Homo sapiens) (UniProt P52333); experiment: Inhibition of recombinant JAK3 (unknown origin) at 5 uM by FRET-based Z'-LYTE assay; in short: as §2
[19] = biological target: Dual specificity mitogen-activated protein kinase kinase 1 (Homo sapiens, UniProt Q02750); experiment: Inhibition of recombinant MEK1 (unknown origin) by cascade reaction assay
[20] = biological target: Mitogen-activated protein kinase 1 (Homo sapiens, UniProt P28482); experiment: Competitive inhibition of recombinant ERK2 (unknown origin) by FRET-based Z'-LYTE assay
[21] = biological target: Rho-associated protein kinase 1 (Homo sapiens) (UniProt Q13464); experiment: Inhibition of recombinant ROCK1 (unknown origin) at 5 uM by FRET-based Z'-LYTE assay; in short: as §3
[22] = biological target: Serine/threonine-protein kinase Chk1 (Homo sapiens) (UniProt O14757); experiment: Inhibition of recombinant CHEK1 (unknown origin) at 5 uM by FRET-based Z'-LYTE assay; in short: as §2
Sequence of Serine/threonine-protein kinase Chk1 (Homo sapiens) (O14757 whole entry): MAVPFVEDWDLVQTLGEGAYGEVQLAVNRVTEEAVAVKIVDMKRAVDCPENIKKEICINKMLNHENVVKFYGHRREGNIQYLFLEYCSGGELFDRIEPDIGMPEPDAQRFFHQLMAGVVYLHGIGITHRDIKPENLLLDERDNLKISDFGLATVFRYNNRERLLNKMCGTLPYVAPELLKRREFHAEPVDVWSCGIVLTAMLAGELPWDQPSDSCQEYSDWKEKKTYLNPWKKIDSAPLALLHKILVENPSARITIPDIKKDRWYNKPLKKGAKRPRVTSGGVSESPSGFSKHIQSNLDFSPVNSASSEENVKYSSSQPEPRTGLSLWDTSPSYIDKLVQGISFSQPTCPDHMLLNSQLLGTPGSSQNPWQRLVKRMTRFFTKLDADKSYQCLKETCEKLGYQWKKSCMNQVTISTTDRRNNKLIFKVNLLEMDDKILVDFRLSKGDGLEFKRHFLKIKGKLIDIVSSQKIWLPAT

[23] = biological target: RAF proto-oncogene serine/threonine-protein kinase (Homo sapiens, UniProt P04049); experiment: Inhibition of recombinant RAF1 (unknown origin) by cascade reaction assay
Sequence of RAF proto-oncogene serine/threonine-protein kinase (P04049 whole entry): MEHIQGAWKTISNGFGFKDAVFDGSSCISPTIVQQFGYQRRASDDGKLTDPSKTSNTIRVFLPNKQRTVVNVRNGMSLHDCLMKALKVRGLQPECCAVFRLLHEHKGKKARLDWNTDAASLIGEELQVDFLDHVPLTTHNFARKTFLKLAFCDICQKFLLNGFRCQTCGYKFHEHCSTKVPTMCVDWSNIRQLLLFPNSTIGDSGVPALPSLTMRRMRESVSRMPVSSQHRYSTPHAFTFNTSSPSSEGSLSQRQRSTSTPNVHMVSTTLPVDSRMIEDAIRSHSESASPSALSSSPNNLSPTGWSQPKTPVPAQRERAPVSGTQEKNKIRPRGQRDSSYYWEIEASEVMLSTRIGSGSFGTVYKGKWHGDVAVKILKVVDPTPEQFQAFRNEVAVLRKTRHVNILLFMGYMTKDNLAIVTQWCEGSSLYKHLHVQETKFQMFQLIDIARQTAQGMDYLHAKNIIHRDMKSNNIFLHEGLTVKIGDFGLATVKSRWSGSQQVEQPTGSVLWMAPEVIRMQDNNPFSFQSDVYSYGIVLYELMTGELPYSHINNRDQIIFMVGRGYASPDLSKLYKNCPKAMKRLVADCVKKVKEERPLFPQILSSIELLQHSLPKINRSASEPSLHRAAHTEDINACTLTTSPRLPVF

[24] = biological target: Cyclin-dependent kinase 2/cyclin A (Homo sapiens) (UniProt P24941+P20248+P78396); experiment: Inhibition of recombinant CDK2/cyclin A (unknown origin) at 5 uM by FRET-based Z'-LYTE assay; format: protein-complex assay; in short: as §2
[25] = biological target: Cyclin-dependent kinase 7/ cyclin H (Homo sapiens) (UniProt P51946+P50613); experiment: Inhibition of recombinant CDK7/cyclin H/MNAT1 (unknown origin) at 5 uM after 1 hr by FRET-based adapta assay; format: protein-complex assay; in short: as §1
[26] = biological target: Glycogen synthase kinase-3 beta (Homo sapiens) (UniProt P49841); experiment: Inhibition of recombinant GSK3B (unknown origin) at 5 uM by FRET-based Z'-LYTE assay; in short: as §2
[27] = biological target: RAC-alpha serine/threonine-protein kinase (Homo sapiens, UniProt P31749); experiment: Inhibition of recombinant AKT1 (unknown origin) by FRET-based Z'-LYTE assay
[28] = biological target: Phosphatidylinositol 4,5-bisphosphate 3-kinase catalytic subunit gamma isoform (Homo sapiens) (UniProt P48736); experiment: Inhibition of recombinant PIK3CG (unknown origin) at 5 uM after 1 hr by FRET-based adapta assay; in short: as §1
[29] = biological target: Serine/threonine-protein kinase pim-1 (Homo sapiens) (UniProt P11309); experiment: Inhibition of recombinant PIM1 (unknown origin) at 5 uM by FRET-based Z'-LYTE assay; in short: as §2
[30] = biological target: AMP-activated protein kinase (AMPK) alpha-1/beta-1/gamma-1 (Homo sapiens) (UniProt P54619+Q9Y478+Q13131); experiment: Inhibition of recombinant AMPK A1/B1/G1 (unknown origin) at 5 uM by FRET-based Z'-LYTE assay; format: protein-complex assay; in short: as §2

O=C1/C(=C/c2ccccn2)CNC/C1=C\c1ccccn1
inhibition [1]: 26%
IC50 [2]: 1400 nM
inhibition [3]: 16%
inhibition [4]: 77%
inhibition [5]: 48%
inhibition [6]: 91%
inhibition [7]: 24%
inhibition [8]: 37%
inhibition [9]: 5%
IC50 [10]: 1500 nM
inhibition [11]: 51%
IC50 [12]: 660 nM
inhibition [13]: 12%
inhibition [14]: 104%
inhibition [15]: 102%
inhibition [16]: 25%
inhibition [17]: -9%
inhibition [18]: 15%
IC50 [19]: 1100 nM
inhibition [20]: Active
inhibition [21]: 58%
inhibition [22]: 90%
IC50 [23]: 1600 nM
inhibition [24]: 1%
inhibition [25]: 3%
inhibition [26]: 17%
IC50 [27]: 20 nM
inhibition [28]: 34%
inhibition [29]: 10%
inhibition [30]: 95%

Reference: ChEMBL document CHEMBL2331439 (J Med Chem, 2013)
